Active and inactive are the calls of the source. The rule behind the calls is not given here.
Experiments:
[1] = target: T1, Polyunsaturated fatty acid 5-lipoxygenase (Homo sapiens, UniProt P09917); assay: Inhibition of recombinant 5-lipoxygenase expressed in Escherichia coli BL21 using arachidonic acid as substrate incubated for 15 mins prior to substrate addition measured after 10 mins by HPLC analysis
T1 sequence (P09917 whole entry): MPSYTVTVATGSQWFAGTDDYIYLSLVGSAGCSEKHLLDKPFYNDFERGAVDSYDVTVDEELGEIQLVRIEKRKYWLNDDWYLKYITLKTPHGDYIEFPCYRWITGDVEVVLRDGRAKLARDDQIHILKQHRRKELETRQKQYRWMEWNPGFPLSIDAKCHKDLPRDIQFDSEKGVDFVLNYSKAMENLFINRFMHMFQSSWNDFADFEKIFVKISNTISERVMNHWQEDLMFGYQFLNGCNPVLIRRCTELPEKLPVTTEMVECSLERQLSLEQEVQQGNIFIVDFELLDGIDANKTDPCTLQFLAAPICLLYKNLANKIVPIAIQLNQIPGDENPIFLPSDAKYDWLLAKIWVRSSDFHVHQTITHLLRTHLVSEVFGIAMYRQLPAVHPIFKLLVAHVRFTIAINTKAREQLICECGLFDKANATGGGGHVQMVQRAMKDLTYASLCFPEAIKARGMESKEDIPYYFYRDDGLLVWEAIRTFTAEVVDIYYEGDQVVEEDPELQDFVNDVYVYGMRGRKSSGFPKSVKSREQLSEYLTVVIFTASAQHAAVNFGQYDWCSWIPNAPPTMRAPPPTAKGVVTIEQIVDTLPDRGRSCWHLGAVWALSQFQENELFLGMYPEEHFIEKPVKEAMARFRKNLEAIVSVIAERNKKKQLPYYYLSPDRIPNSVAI
Procedure, shortened: (§1)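 Compounds were first tested at 30 μM, and IC50 values were determined only for those giving at least 50% inhibition. The 5-LO assay was cell-free with HPLC read-out, and the sEH assay used a fluorescence read-out.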

[2] = target: T2, Bifunctional epoxide hydrolase 2 (Homo sapiens) (UniProt P34913); assay: (§2) Inhibition of soluble epoxide hydrolase using (3-Phenyl-oxiranyl)-acetic acid cyano-(6-methoxy-naphthalen-2-yl)-methyl ester) as substrate incubated for 15 mins prior to substrate addition measured every min for 15 mins by fluorometry; procedure, shortened: as §1
T2 sequence (whole entry): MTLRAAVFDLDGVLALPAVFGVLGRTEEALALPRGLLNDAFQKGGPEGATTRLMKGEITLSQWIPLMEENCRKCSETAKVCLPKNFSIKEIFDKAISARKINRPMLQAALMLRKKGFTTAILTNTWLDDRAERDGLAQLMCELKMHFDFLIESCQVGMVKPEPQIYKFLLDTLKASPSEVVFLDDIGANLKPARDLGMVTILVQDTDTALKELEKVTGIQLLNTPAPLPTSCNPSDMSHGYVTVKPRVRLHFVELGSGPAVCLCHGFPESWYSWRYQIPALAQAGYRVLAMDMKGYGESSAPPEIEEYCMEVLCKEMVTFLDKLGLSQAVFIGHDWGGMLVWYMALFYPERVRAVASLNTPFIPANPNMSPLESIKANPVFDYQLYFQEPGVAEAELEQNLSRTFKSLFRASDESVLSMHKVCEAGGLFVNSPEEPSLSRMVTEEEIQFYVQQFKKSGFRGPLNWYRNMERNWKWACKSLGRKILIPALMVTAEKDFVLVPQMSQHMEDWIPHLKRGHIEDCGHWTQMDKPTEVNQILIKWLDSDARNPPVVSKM

[3] = target: T3, Bifunctional epoxide hydrolase 2 (Homo sapiens, UniProt P34913); assay: as §2; procedure, shortened: as §1
T3 sequence (P34913 whole entry): T2 sequence (whole entry)

Row | SMILES | IC50 [1] [µM] | inhibition [2] | IC50 [3] [µM]
1 | CC(C)CC(=O)Nc1nc2c(s1)CCc1ccccc1-2 | 16 | – | –
2 | COc1ccc(-c2nc3cc(C)ccc3[nH]2)cc1OC | 36 | – | 3.5
3 | CN(C)c1ccc(-n2nc3ccc4ccccc4c3n2)cc1 | 2.2 | – | –
4 | COc1ccc(NC(=O)c2cccc(-n3cnnn3)c2)cc1 | – | – | 1.6
5 | Cn1nnc2cc(NC(=O)NCCC3=CCCCC3)ccc21 | – | – | 0.47

Other lines, results leading:

Row | IC50 [1] [µM] | inhibition [2] | IC50 [3] [µM] | SMILES
6 | 8.1 | – | – | COc1ccc(/C=N/Nc2nc3ccccc3[nH]2)cc1OC
7 | 2.7 | inactive | – | COc1ccc(-c2nc3cc(C)ccc3o2)cc1OC
8 | – | – | 21 | COc1ccc(CC(=O)Nc2ccc(C)cc2)cc1OC
9 | 7.6 | inactive | – | COc1cccc(CNc2nc3ccccc3n2C)c1O

— ChEMBL document CHEMBL2034900, “Dual-target virtual screening by pharmacophore elucidation and molecular shape filtering” (ACS Med Chem Lett, 2012)
